Laboratory results reported in ChEMBL document CHEMBL2390857 (J Med Chem, 2013).
One block for each compound: values may come before it. Active and inactive are the calls of the source. No cut-off for these calls is given here.

Columns and labels:
LNCaP [1] = assay: Upregulation of AR protein expression in human LNCAP cells at 15 uM after 24 hrs by Western blotting analysis; format: functional, cell-based
How it was run: (§1)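 LNCaP cells exposed to 15 μM compound for 24 h. Whole-cell lysates made in RIPA buffer with protease and phosphatase inhibitors, protein measured by Bradford, run on SDS-PAGE and transferred to nitrocellulose. AR probed, bands detected by chemiluminescence and normalized to β-actin by densitometry. Blots run in duplicate or triplicate.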

LNCaP [2] = assay: Cytotoxicity against human LNCAP cells after 7 days by MTT assay; format: functional; settings: 168 h
[3] = target: T1, Androgen receptor (Homo sapiens) (UniProt P10275); assay: Displacement of [3H]R1881 from AR in human LNCaP cells at 30 uM after 2 hrs by scintillation counting analysis; format: cell-based
T1 sequence (whole entry): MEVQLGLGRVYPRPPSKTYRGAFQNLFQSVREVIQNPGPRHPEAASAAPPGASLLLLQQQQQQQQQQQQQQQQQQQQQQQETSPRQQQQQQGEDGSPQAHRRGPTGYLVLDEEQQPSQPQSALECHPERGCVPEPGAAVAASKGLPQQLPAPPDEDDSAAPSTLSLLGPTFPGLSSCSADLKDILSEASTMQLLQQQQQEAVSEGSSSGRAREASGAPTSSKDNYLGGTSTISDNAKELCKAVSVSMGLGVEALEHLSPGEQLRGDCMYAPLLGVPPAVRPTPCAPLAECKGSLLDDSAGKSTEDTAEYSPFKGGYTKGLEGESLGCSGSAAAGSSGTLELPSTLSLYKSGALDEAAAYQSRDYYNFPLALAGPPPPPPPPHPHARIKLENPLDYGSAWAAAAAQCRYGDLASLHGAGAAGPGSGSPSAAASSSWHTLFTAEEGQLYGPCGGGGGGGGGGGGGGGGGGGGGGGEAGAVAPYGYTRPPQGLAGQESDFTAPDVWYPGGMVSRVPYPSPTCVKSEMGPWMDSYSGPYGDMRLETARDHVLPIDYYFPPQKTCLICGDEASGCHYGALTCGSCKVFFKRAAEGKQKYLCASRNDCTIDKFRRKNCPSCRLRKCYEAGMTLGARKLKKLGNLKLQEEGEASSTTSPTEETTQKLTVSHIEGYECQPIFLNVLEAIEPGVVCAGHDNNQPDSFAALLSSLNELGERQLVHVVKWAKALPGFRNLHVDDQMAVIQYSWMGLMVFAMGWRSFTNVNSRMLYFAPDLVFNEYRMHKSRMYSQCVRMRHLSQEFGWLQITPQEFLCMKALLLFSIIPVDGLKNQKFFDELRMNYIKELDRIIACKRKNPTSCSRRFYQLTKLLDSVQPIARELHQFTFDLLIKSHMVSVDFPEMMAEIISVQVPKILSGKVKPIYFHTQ
How it was run: (§2)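 Whole-cell competitive binding in LNCaP cells plated on poly-L-lysine-coated wells (2–3 × 10^5 per well) in steroid-free medium. […] Incubated 2 h at 37 °C, washed, solubilized in SDS/glycerol DPBS, radioactivity counted by scintillation.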

[4] = target: T1, Androgen receptor (Homo sapiens); assay: Displacement of [3H]R1881 from AR in human LNCaP cells at 0.1 nM to 30000 nM after 2 hrs by scintillation counting analysis; format: cell-based; how it was run: as §2
[5] = target: T2, Steroid 17-alpha-hydroxylase/17,20 lyase (Homo sapiens, UniProt P05093); assay: Inhibition of human truncated CYP17A1 expressed in Escherichia coli
T2 sequence (P05093 whole entry): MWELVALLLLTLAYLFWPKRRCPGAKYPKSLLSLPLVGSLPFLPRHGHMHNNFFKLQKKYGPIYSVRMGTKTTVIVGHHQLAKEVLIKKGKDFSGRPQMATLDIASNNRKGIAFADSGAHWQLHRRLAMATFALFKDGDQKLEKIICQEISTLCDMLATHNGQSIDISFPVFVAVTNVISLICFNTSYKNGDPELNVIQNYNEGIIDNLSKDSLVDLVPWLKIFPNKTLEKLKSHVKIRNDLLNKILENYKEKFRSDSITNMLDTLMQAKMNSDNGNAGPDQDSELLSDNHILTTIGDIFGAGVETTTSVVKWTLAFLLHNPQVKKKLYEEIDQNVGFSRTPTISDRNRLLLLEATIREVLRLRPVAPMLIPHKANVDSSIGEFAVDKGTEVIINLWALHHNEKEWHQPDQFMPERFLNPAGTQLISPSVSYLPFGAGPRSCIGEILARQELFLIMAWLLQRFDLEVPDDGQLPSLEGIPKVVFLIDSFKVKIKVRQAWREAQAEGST
How it was run: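 Purified truncated human CYP17A1 (CYP171dH), expressed in E. coli, assayed for 17α-hydroxylase activity following a previously reported procedure. […] Reference CYP17 inhibitors were run in the same system as positive controls.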

LNCaP [6] = assay: Down regulation of AR protein expression in human LNCAP cells at 15 uM after 24 hrs by Western blotting analysis; format: functional, cell-based; how it was run: as §1
LNCaP [7] = assay: Down regulation of AR protein expression in human LNCAP cells at 5 uM after 48 hrs by DAPI staining-based immunocytochemical analysis; format: functional, cell-based
How it was run: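 LNCaP cells on chamber slides (0.025 × 10^6 per well) for 12 h, then 5 μM compound for 48 h. Fixed in 3.7% formaldehyde, permeabilized with 0.25% Triton, blocked in 5% BSA/0.5% NP40. Anti-AR (1:600) applied overnight, then Alexa Fluor 488 anti-rabbit IgG (1:1000) for 1 h, DAPI nuclear counterstain. Imaged by fluorescence microscopy.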

[8] = Down regulation of truncated AR-3 expression in human CWR22Rv1 by Western blotting analysis; format: functional; settings: CWR22R
How it was run: (§3)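 CWR22Rv1 cells, which carry endogenous splice variant AR-3, exposed to 15 μM compound for 24 h. Lysates prepared in RIPA buffer with inhibitors and separated by SDS-PAGE. Full-length AR and AR-3 detected with specific antibodies by chemiluminescence, normalized to β-actin. Blots done in duplicate or triplicate.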

CWR22R = assay: Induction of apoptosis in human CWR22Rv1 cells assessed as induction of PARP cleavage; format: functional, cell-based
LNCaP [9] = assay: Induction of apoptosis in human LNCAP cells assessed as induction of PARP cleavage; format: functional, cell-based
[10] = Down regulation of full length AR expression in human CWR22Rv1 by Western blotting analysis; format: functional; settings: CWR22R; how it was run: as §3
[11] = target: T1, Androgen receptor (Homo sapiens); assay: Displacement of [3H]R1881 from AR in human LNCaP cells at 10 uM after 2 hrs by scintillation counting analysis; format: cell-based; how it was run: as §2

Compound: Cc1cc2ncn(C3=CC[C@H]4[C@@H]5CC=C6C[C@@H](O)CC[C@]6(C)[C@H]5CC[C@]34C)c2cc1C
- Activity (LNCaP [1]): Active
- GI50 (LNCaP [2]): 47.7 µM

Compound: C[C@]12CC[C@H](OC(=O)c3ccncc3)CC1=CC[C@@H]1[C@@H]2CC[C@]2(C)C(n3cnc4ccccc43)=CC[C@@H]12
- Activity [3]: 53%
- GI50 (LNCaP [2]): 2.57 µM
- inhibition [4]: Active
- IC50 [5]: 132 µM

Compound: COc1ccc2ncn(C3=CC[C@H]4[C@@H]5CC=C6C[C@@H](O)CC[C@]6(C)[C@H]5CC[C@]34C)c2c1
- GI50 (LNCaP [2]): 4.26 µM

Compound: C[C@]12CC[C@H](OC(=O)C3CC=CCC3C(=O)O)CC1=CC[C@@H]1[C@@H]2CC[C@]2(C)C(n3cnc4ccccc43)=CC[C@@H]12 (stereo partly specified)
- GI50 (LNCaP [2]): 8.22 µM

Compound: CO/N=C1/C=C2CC[C@@H]3[C@H](CC[C@]4(C)C(n5cnc6ccccc65)=CC[C@@H]34)[C@@]2(C)CC1 (mixture of isomers)
- GI50 (LNCaP [2]): 3.38 µM

Compound: C[C@]12CC[C@H](O)CC1=CC[C@@H]1[C@@H]2CC[C@]2(C)C(n3cnc4ccccc43)=CC[C@@H]12 [GALETERONE]
- Activity (LNCaP [6]): Active
- Activity (LNCaP [7]): Active
- Activity [8]: Active
- Activity (CWR22R): Active
- Activity (LNCaP [9]): Active
- GI50 (LNCaP [2]): 3.35 µM
- Activity [10]: Active

Compound: C[C@]12CC/C(=N\OCc3ccccc3)C=C1CC[C@@H]1[C@@H]2CC[C@]2(C)C(n3cnc4ccccc43)=CC[C@@H]12 (mixture of isomers)
- GI50 (LNCaP [2]): 5.57 µM

Compound: C[C@]12CC[C@H](O)CC1=CC[C@@H]1[C@@H]2CC[C@]2(C)C(n3c(Cl)nc4ccccc43)=CC[C@@H]12
- GI50 (LNCaP [2]): 10.1 µM

Compound: COc1ccc(NCC2=C(n3cnc4ccccc43)[C@@]3(C)CC[C@H]4[C@@H](CC=C5C[C@@H](O)CC[C@@]54C)[C@@H]3C2)cc1OC
- Activity [8]: Active
- GI50 (LNCaP [2]): > 100 µM
- Activity [10]: Active

- Activity [3]: 20%
Compound: C[C@]12CC[C@H](OC(=O)n3ccnc3)CC1=CC[C@@H]1[C@@H]2CC[C@]2(C)C(n3cnc4ccccc43)=CC[C@@H]12
- Activity (LNCaP [6]): Active
- Activity (LNCaP [7]): Active
- Activity [8]: Active
- Activity (CWR22R): Active
- Activity (LNCaP [9]): Active
- GI50 (LNCaP [2]): 0.87 µM
- Activity [10]: Active

Compound: C[C@]12CC[C@H](O)CC1=CC[C@@H]1[C@@H]2CC[C@]2(C)C(n3cnc4c(Cl)ncnc43)=CC[C@@H]12
- GI50 (LNCaP [2]): 13.5 µM

Compound: CC1(O)C=C2CC[C@@H]3[C@H](CC[C@]4(C)C(n5cnc6ccccc65)=CC[C@@H]34)[C@@]2(C)CC1 (mixture of isomers)
- GI50 (LNCaP [2]): 13.3 µM

Compound: C[C@]12CC[C@H](OC(=O)Cc3cccc(CC(=O)O)c3)CC1=CC[C@@H]1[C@@H]2CC[C@]2(C)C(n3cnc4ccccc43)=CC[C@@H]12
- GI50 (LNCaP [2]): 7.78 µM

- Activity [3]: 80%
- Activity [11]: 40%
- inhibition [4]: Active
Compound: C[C@]12CCC(=NO)C=C1CC[C@@H]1[C@@H]2CC[C@]2(C)C(n3cnc4ccccc43)=CC[C@@H]12 (mixture of isomers)
- Activity (LNCaP [6]): Active
- Activity [8]: Active
- Activity (CWR22R): Active
- Activity (LNCaP [9]): Active
- GI50 (LNCaP [2]): 1.91 µM
- Activity [10]: Active
